High-throughput results from PubChem BioAssay.
Compounds with a hit are over-represented: about 1.9% of the library has one in this group of screens.
NPY-Y2 antag = NPY-Y2 receptor antagonists, primary screen, cell-based; Neuropeptide Y receptor type 2 (Homo sapiens), P49146; NPY-Y2 expressing cells, antagonist mode; inhibition, % at 2.7 µM; 0.99% of 140,000 active; AID 793, 2007
NPY-Y1 PAM-ag = NPY-Y1 receptor potentiators or agonists, primary screen, cell-based; Neuropeptide Y receptor type 1 (Homo sapiens), P25929; NPY-Y1 expressing cells, potentiator/agonist activation; activation, % at 3.6 µM; 0.37% of 220,000 active; AID 1304, 2008; in the data active = activation above about 33%, passing the limit was not always enough;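 also: cells stimulated with NPY at EC10 then isoproterenol at EC100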
Target sequence (P25929 whole entry, looked up): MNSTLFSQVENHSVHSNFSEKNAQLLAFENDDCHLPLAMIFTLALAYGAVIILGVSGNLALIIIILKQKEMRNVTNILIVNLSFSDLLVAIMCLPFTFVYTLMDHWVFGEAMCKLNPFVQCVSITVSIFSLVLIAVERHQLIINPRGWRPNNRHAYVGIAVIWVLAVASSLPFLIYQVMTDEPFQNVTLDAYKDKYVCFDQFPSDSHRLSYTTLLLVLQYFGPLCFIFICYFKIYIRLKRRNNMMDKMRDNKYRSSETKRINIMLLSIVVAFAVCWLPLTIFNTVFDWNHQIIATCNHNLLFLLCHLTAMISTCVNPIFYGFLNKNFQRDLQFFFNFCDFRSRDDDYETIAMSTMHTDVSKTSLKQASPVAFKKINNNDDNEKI
NPY2 pot ag = NPY-Y2 potentiators or agonists, primary screen, cell-based; Neuropeptide Y receptor type 2 (Homo sapiens), P49146; cells expressing NPY-Y2, potentiator/agonist read-out; activation, % at 3.6 µM; 0.45% of 220,000 active; AID 1359, 2008; in the data active = activation above about 27%;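 also: cells stimulated with NPY near EC25 plus isoproterenol at EC100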
NPY Y1 blocker = NPY-Y1 receptor antagonists, primary screen, cell-based | inhibition, % at 3.6 µM | 1% of 200,000 active | AID 1040, 2008 | Neuropeptide Y receptor type 1 (Homo sapiens), P25929 | HEK293-CNG Y1 cells, membrane potential fluorescence; NPY at EC95, then isoproterenol;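 active = inhibition above the campaign mean inhibition of all tested compounds plus 3 SD, cut at about 20% in these data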
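Benchmarks – high control isoproterenol alone, low control NPY with isoproterenol · Material – HEK293 Y1/CNG channel cell line · Times – dye 3 h, compound 60 min room temperature, stimulation 45 min · Probe or stimulus – NPY (25 nM), isoproterenol (1 µM), Ro 20-1724 (25 µM) · Evaluation – % inhibition of NPY effect · Signal – fluorescence, membrane potential probe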
NPY1 antag conf = NPY-Y1 receptor antagonists, retest of hits, confirmation, HEK293-CNG cells, membrane potential fluorescence, triplicate; shares compounds with NPY Y1 blocker; cAMP; NPY challenge against isoproterenol-raised cAMP; 21% of 1,200 active; inhibition, % at 3.6 µM; in the data active = inhibition above about 20%
NPY2 antag ctr = NPY-Y2 receptor antagonists, selectivity check, confirmation, counter-screen for NPY-Y1 antagonist project, HEK293-CNG cells, membrane potential fluorescence, triplicate | shares compounds with NPY Y1 blocker | antagonism; cells given NPY, then isoproterenol | inhibition, % at 3.6 µM | 28% of 1,200 active | AID 1255, 2008
A number is an active result; 0 = inactive; - = no result shown. Rule as the data show it, unless noted: active = inhibition above about 17%; inactive = the rest.

SMILES	NPY-Y2 antag	NPY-Y1 PAM-ag	NPY2 pot ag	NPY Y1 blocker	NPY1 antag conf	NPY2 antag ctr
Cc1cccc2cc3c(NC(=O)C(C)C)nn(C)c3nc12	0	0	0	0	-	-
CCOC(=O)C(NC(=O)Nc1ccc(Cl)cn1)(Oc1ccc(F)cc1)C(F)(F)F (centres undefined)	0	0	0	0	-	-
CS(=O)(=O)N1CCC(C(=O)N2CCN(C(c3ccccc3)c3ccccc3)CC2)CC1	-	0	0	0	-	-
COC(=O)c1ccc(CSc2nc3c(cnn3-c3ccc(C)cc3)c(=O)[nH]2)o1	0	0	0	26.7	0	0
Cc1ccc(C2C(C(=O)c3cccs3)=C(O)C(=O)N2c2nnc(C)s2)cc1 (centres undefined)	-	0	0	27	31	21
CCN(CC)c1ccc2c(c1)OC(N)=C(C#N)C2c1cccnc1 (centres undefined)	0	0	0	27	0	0
O=C(COC(=O)CCC(=O)c1ccc2c(c1)OCCO2)NCc1ccc2c(c1)OCO2	0	0	0	21.1	0	0
CCN(CC)CCCNc1nc2ccccc2[nH]1	0	0	0	30.1	0	0
COc1cccc(-n2cn[nH]c2=S)c1	-	0	0	0	-	-
COc1ccc(CC2(CO)CCN(Cc3ccncc3)CC2)cc1	-	0	0	0	-	-
COc1ccc(C(=O)C2CCCN(Cc3cccn3-c3ccccn3)C2)cc1F (centres undefined)	-	55.2	44.5	21.9	0	0
CN1CCc2c(sc3c2C(=O)NC(c2cccs2)N3)C1 (centres undefined)	0	0	0	0	-	-
COCCCNCCOc1ccccc1-c1ccccc1	0	0	0	0	-	-
O=C(c1cnccn1)N(Cc1ccco1)C1(C(=O)NC2CCCCC2)CCCCC1	0	0	0	31.4	27.2	0
Cc1cc(C(=O)CSc2nc3ccccc3c(=O)n2C)c(C)n1CC1CCCO1 (centres undefined)	-	0	0	27	33	0
COC(=O)c1ccc(Cn2cnc3c(cnn3-c3ccc(C)c(C)c3)c2=O)o1	0	0	0	26.9	0	0
COc1ccc(C2OC(=O)CC2C(=O)NCc2ccc(Cl)cc2)cc1OC (centres undefined)	-	0	0	0	-	-
Cc1cc(C)c2cc(CN(Cc3ccco3)C(=S)NCC3CCCO3)c(=O)[nH]c2c1 (centres undefined)	-	0	0	0	-	-
O=C(OCc1cn(-c2ccc(Cl)cc2)nn1)c1ccccc1	0	0	0	21	0	0
CSc1ccccc1C(=O)NCc1ccccc1C	-	0	0	0	-	-
COc1ccc(N2C(=S)NC3c4cc(Cl)ccc4OC2(C)C3C(=O)N(C)C)cc1 (centres undefined)	-	0	0	0	-	-
O=c1[nH]c2c(Br)cnc([N+](=O)[O-])c2[nH]1	-	0	0	-	-	-
Cn1nnnc1SCC(=O)Nc1ccc2c(c1)OCO2	-	0	0	0	-	-
O=C(O)CCNS(=O)(=O)c1ccc2c(c1)CCCC2	-	0	0	0	-	-
Cc1ccc(C)c(SCc2noc(C(=O)NCC3CCCO3)c2C(=O)O)c1 (centres undefined)	0	0	0	21	22	0
SMILES	NPY-Y2 antag	NPY-Y1 PAM-ag	NPY2 pot ag	NPY Y1 blocker	NPY1 antag conf	NPY2 antag ctr
COc1ccc(C2=NOC(C(=O)NCc3cccs3)C2)cc1OC (centres undefined)	0	0	0	23	0	0
CN(/N=C/c1ccncc1)c1cnc2ccccc2n1	-	0	0	0	-	-
COc1ccc(-c2cc(C(F)(F)F)n3nc(C(=O)NCc4ccco4)cc3n2)cc1	0	0	0	24	0	0
CC1CCC(C(C)C)C(OC(=O)C[n+]2cc(-c3ccc(Cl)cc3)n3c2CCC3)C1 (centres undefined)	-	0	0	-	-	-
COc1ccc(CN2C(=O)c3ccccc3C2C(=O)NC2CCCCCC2)c(OC)c1 (centres undefined)	-	0	0	24	0	0
COc1ccc(NC(=O)CN(C)CC(=O)Nc2ccc(Cl)cc2F)cc1	-	0	0	0	-	-
O=C(O)c1ccccc1C(=O)NC1CCCCNC1=O (centres undefined)	-	0	0	-	-	-
CCCn1nc(NS(C)(=O)=O)c2cc3cccc(C)c3nc21	0	0	0	27	0	0
CC(=O)N1CCN(c2nc(CC(C)C)c3c(c2C#N)CCC3)CC1	0	0	0	0	-	-
O=C(NC1CCCC1)C(c1ccncc1)N(Cc1ccccc1)C(=O)Cc1cccs1 (centres undefined)	0	0	0	21	0	0
COc1cc2ccccc2cc1C(=O)NC(=S)Nc1cccc(C(=O)O)c1C	-	0	0	-	-	-
COc1cc(-c2noc(-c3ccccc3C(=O)NCc3ccco3)n2)cc(OC)c1OC	0	0	0	25.3	0	0
COC(=O)c1ccc2c(=O)[nH]c(CN3c4ccccc4CC3C)nc2c1 (centres undefined)	0	0	0	0	-	-
Cc1ccc(C(=O)NC(=S)Nc2ccc(CN3CCCCC3)cc2)c(C)c1	-	0	0	24	0	27
CC(C)Cn1cc(C(=O)NCc2cccs2)c2c3ccccc3n(C)c2c1=O	0	0	0	21.0	0	0
CCC(CC)c1nnc(NC(=O)C2=NNC(=O)CC2)s1	-	0	0	0	-	-
Cc1ccc(-c2ccc(C(=O)O)[nH]2)cc1	0	0	0	28	0	0
CCc1ccc(CNCc2ccc(OCC(O)CN(C)Cc3ccccc3)cc2)nc1 (centres undefined)	-	0	0	26.3	0	26.9
COc1ccc(N2C(=O)CS/C2=N\C(=S)Nc2ccccc2)cc1	-	0	0	-	-	-
Cc1cc(/C=C2/SC(=S)N(c3cccc(C(F)(F)F)c3)C2=O)c(C)n1-c1cccnc1	0	0	0	48.3	35.1	24.4
COC(=O)c1cc(-c2ccc(Br)cc2)on1	0	0	0	23.4	0	17.4
CCc1ccc2[nH]c(=O)c(CN(CCN(CC)CC)C(=S)NCc3ccco3)cc2c1	-	0	0	21.9	0	0
O=C(Nc1ccc(F)cc1)c1sccc1SCc1cccc(C(F)(F)F)c1	0	0	0	25.4	0	0
CNc1ccc(/C=C(\CCC(=O)O)c2nc3ccccc3s2)cc1[N+](=O)[O-]	0	0	0	25.5	38.8	51.8
CCCNC(=O)c1nc(C)n(-c2cc(Cl)ccc2Cl)n1	-	0	0	0	-	-
COc1ccc(C(=O)Oc2cc3c4c(c2)C(C)=CC(C)(C)N4C(=O)C3=O)cc1OC	0	0	0	0	-	-
N#Cc1cc(Br)ccc1N=C1CCCN1c1ccccc1	0	0	0	0	-	-
C=CCOc1ccc(Br)cc1/C=N/O	0	0	0	24.4	0	0
CC(C)NC(=O)c1onc(CSc2cccc3ccccc23)c1C(=O)O	0	0	0	21.5	0	0
Cc1nc(-c2cccc(NS(=O)(=O)c3ccc4ccccc4c3)c2)cs1	0	0	0	32.2	0	0
